# Results as given in ChEMBL document CHEMBL1255475, “Mutant prevention concentrations of four carbapenems against gram-negative rods” (2010).
# Assays:
# Escherichia coli [1] = experiment: Antibacterial activity against beta-lactamase-negative Escherichia coli E346 incubated up to 7 days by agar dilution method; format: functional; settings: E346, 168 h
# Klebsiella pneumoniae [2] = experiment: Antibacterial activity against beta-lactamase-negative Klebsiella pneumoniae E418 assessed as mutant prevention concentration after overnight incubation; format: functional
# Method in brief: (§1)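 Overnight growth on blood trypticase soy agar (35°C, air) was resuspended in 0.9% saline and counted on drug-free Mueller-Hinton agar. […] Colonies were retested by agar dilution to confirm mutants. MPC was the lowest concentration preventing resistant-mutant growth.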
# Klebsiella pneumoniae [3] = experiment: Ratio of mutant prevention concentration to minimum Inhibitory concentration for beta-lactamase-positive ESBL-negative Klebsiella pneumoniae E479; format: functional
# Klebsiella pneumoniae [4] = experiment: Ratio of mutant prevention concentration to minimum Inhibitory concentration for beta-lactamase-positive ESBL-negative Klebsiella pneumoniae E481; format: functional
# Escherichia coli [5] = experiment: Ratio of mutant prevention concentration to minimum Inhibitory concentration for beta-lactamase-positive ESBL-negative Escherichia coli E483; format: functional
# Klebsiella pneumoniae [6] = experiment: Ratio of mutant prevention concentration to minimum Inhibitory concentration for beta-lactamase-positive ESBL-negative Klebsiella pneumoniae E474; format: functional
# Escherichia coli [7] = experiment: Ratio of mutant prevention concentration to minimum Inhibitory concentration for beta-lactamase-negative Escherichia coli E346; format: functional
# Escherichia coli [8] = experiment: Ratio of mutant prevention concentration to minimum Inhibitory concentration for beta-lactamase-positive ESBL-negative Escherichia coli E484; format: functional
# Escherichia coli [9] = experiment: Antibacterial activity against beta-lactamase-negative Escherichia coli E425 incubated up to 7 days by agar dilution method; format: functional; settings: E425, 168 h
# Escherichia coli [10] = experiment: Ratio of mutant prevention concentration to minimum Inhibitory concentration for beta-lactamase-positive ESBL-positive Escherichia coli E459; format: functional
# Escherichia coli [11] = experiment: Antibacterial activity against beta-lactamase-positive ESBL-positive Escherichia coli E446 assessed as mutant prevention concentration after overnight incubation; format: functional; method in brief: as §1
# Escherichia coli [12] = experiment: Ratio of mutant prevention concentration to minimum Inhibitory concentration for beta-lactamase-positive ESBL-positive Escherichia coli E465; format: functional
# Klebsiella pneumoniae [13] = experiment: Antibacterial activity against beta-lactamase-positive ESBL-negative Klebsiella pneumoniae E509 incubated up to 7 days by agar dilution method; format: functional; settings: E509, 168 h
# Klebsiella pneumoniae [14] = experiment: Ratio of mutant prevention concentration to minimum Inhibitory concentration for beta-lactamase-negative Klebsiella pneumoniae E420; format: functional
# Escherichia coli [15] = experiment: Ratio of mutant prevention concentration to minimum Inhibitory concentration for beta-lactamase-negative Escherichia coli E424; format: functional
# Klebsiella pneumoniae [16] = experiment: Ratio of mutant prevention concentration to minimum Inhibitory concentration for beta-lactamase-positive ESBL-negative Klebsiella pneumoniae E509; format: functional
# Klebsiella pneumoniae [17] = experiment: Ratio of mutant prevention concentration to minimum Inhibitory concentration for beta-lactamase-positive ESBL-positive Klebsiella pneumoniae E457; format: functional
# Escherichia coli [18] = experiment: Ratio of mutant prevention concentration to minimum Inhibitory concentration for beta-lactamase-positive ESBL-negative Escherichia coli E415; format: functional
# Escherichia coli [19] = experiment: Ratio of mutant prevention concentration to minimum Inhibitory concentration for beta-lactamase-positive ESBL-positive Escherichia coli E451; format: functional
# Escherichia coli [20] = experiment: Ratio of mutant prevention concentration to minimum Inhibitory concentration for beta-lactamase-negative Escherichia coli E344; format: functional
# Escherichia coli [21] = experiment: Antibacterial activity against beta-lactamase-negative Escherichia coli E425 assessed as mutant prevention concentration after overnight incubation; format: functional
# Pseudomonas aeruginosa [22] = experiment: Antibacterial activity against Pseudomonas aeruginosa P352 incubated up to 7 days by agar dilution method; format: functional; settings: P352, 168 h
# Pseudomonas aeruginosa [23] = experiment: Antibacterial activity against Pseudomonas aeruginosa P334 incubated up to 7 days by agar dilution method; format: functional; settings: P334, 168 h
# Pseudomonas aeruginosa [24] = experiment: Antibacterial activity against Pseudomonas aeruginosa P326 incubated up to 7 days by agar dilution method; format: functional; settings: P326, 168 h
# Pseudomonas aeruginosa [25] = experiment: Antibacterial activity against Pseudomonas aeruginosa P332 incubated up to 7 days by agar dilution method; format: functional; settings: P332, 168 h
# Pseudomonas aeruginosa [26] = experiment: Antibacterial activity against Pseudomonas aeruginosa P356 incubated up to 7 days by agar dilution method; format: functional; settings: P356, 168 h
# Pseudomonas aeruginosa [27] = experiment: Antibacterial activity against Pseudomonas aeruginosa P338 incubated up to 7 days by agar dilution method; format: functional; settings: P338, 168 h
# Pseudomonas aeruginosa [28] = experiment: Antibacterial activity against Pseudomonas aeruginosa P353 incubated up to 7 days by agar dilution method; format: functional; settings: P353, 168 h
# Acinetobacter baumannii [29] = experiment: Antibacterial activity against Acinetobacter baumannii A884 incubated for 24 h by agar dilution method; settings: A884, 24 h
# Pseudomonas aeruginosa [30] = experiment: Antibacterial activity against Pseudomonas aeruginosa P356 assessed as mutant prevention concentration after overnight incubation; format: functional
# Pseudomonas aeruginosa [31] = experiment: Antibacterial activity against Pseudomonas aeruginosa P376 incubated up to 7 days by agar dilution method; format: functional; settings: P376, 168 h
# Acinetobacter baumannii [32] = experiment: Antibacterial activity against Acinetobacter baumannii A849 incubated for 24 h by agar dilution method; settings: A849, 24 h
# Acinetobacter baumannii [33] = experiment: Antibacterial activity against Acinetobacter baumannii A892 incubated for 24 h by agar dilution method; settings: A892, 24 h
# Acinetobacter baumannii [34] = experiment: Antibacterial activity against Acinetobacter baumannii A928 incubated for 24 h by agar dilution method; settings: A928, 24 h
# Acinetobacter baumannii [35] = experiment: Antibacterial activity against Acinetobacter baumannii A867 incubated for 24 h by agar dilution method; settings: A867, 24 h
# Acinetobacter baumannii [36] = experiment: Antibacterial activity against Acinetobacter baumannii A910 incubated for 24 h by agar dilution method; settings: A910, 24 h
# Pseudomonas aeruginosa [37] = experiment: Antibacterial activity against Pseudomonas aeruginosa P370 incubated up to 7 days by agar dilution method; format: functional; settings: P370, 168 h
# Acinetobacter baumannii [38] = experiment: Antibacterial activity against Acinetobacter baumannii A903 incubated up to 7 days by agar dilution method; format: functional; settings: A903, 168 h
# Acinetobacter baumannii [39] = experiment: Antibacterial activity against Acinetobacter baumannii A885 incubated up to 7 days by agar dilution method; format: functional; settings: A885, 168 h
# Acinetobacter baumannii [40] = experiment: Antibacterial activity against Acinetobacter baumannii A897 incubated up to 7 days by agar dilution method; format: functional; settings: A897, 168 h
# Pseudomonas aeruginosa [41] = experiment: Antibacterial activity against Pseudomonas aeruginosa P349 incubated up to 7 days by agar dilution method; format: functional; settings: P349, 168 h
# Acinetobacter baumannii [42] = experiment: Antibacterial activity against Acinetobacter baumannii A894 incubated up to 7 days by agar dilution method; format: functional; settings: A894, 168 h
# Acinetobacter baumannii [43] = experiment: Antibacterial activity against Acinetobacter baumannii A892 assessed as mutant prevention concentration after overnight incubation; format: functional
# Acinetobacter baumannii [44] = experiment: Antibacterial activity against Acinetobacter baumannii A911 incubated for 24 h by agar dilution method; settings: A911, 24 h
# Acinetobacter baumannii [45] = experiment: Antibacterial activity against Acinetobacter baumannii A850 incubated up to 7 days by agar dilution method; format: functional; settings: A850, 168 h
# Acinetobacter baumannii [46] = experiment: Antibacterial activity against Acinetobacter baumannii A865 incubated for 24 h by agar dilution method; settings: A865, 24 h
smiles,measurement,setting,value
C[C@@H](O)[C@H]1C(=O)N2C(C(=O)O)=C(S[C@@H]3CN[C@H](C(=O)Nc4cccc(C(=O)O)c4)C3)[C@H](C)[C@H]12,MIC,Escherichia coli [1],0.008 µg/mL
same,MPC,Klebsiella pneumoniae [2],0.125 µg/mL
same,Ratio,Klebsiella pneumoniae [3],8
same,Ratio,Klebsiella pneumoniae [4],2
same,Ratio,Escherichia coli [5],16
same,Ratio,Klebsiella pneumoniae [6],8
same,Ratio,Escherichia coli [7],4
same,Ratio,Escherichia coli [8],16
same,MIC,Escherichia coli [9],0.008 µg/mL
same,Ratio,Escherichia coli [10],2
same,MPC,Escherichia coli [11],1 µg/mL
same,Ratio,Escherichia coli [12],>16
same,MIC,Klebsiella pneumoniae [13],16 µg/mL
same,Ratio,Klebsiella pneumoniae [14],4
same,Ratio,Escherichia coli [15],4
same,Ratio,Klebsiella pneumoniae [16],4
same,Ratio,Klebsiella pneumoniae [17],4
same,Ratio,Escherichia coli [18],4
same,Ratio,Escherichia coli [19],16
same,Ratio,Escherichia coli [20],4
same,MPC,Escherichia coli [21],0.03 µg/mL
C[C@@H](O)[C@H]1C(=O)N2C(C(=O)O)=C(S[C@@H]3CN[C@H](CNS(N)(=O)=O)C3)[C@H](C)[C@H]12 [DORIPENEM],MIC,Escherichia coli [1],0.03 µg/mL
same,MPC,Klebsiella pneumoniae [2],0.25 µg/mL
same,Ratio,Klebsiella pneumoniae [3],>16
same,Ratio,Klebsiella pneumoniae [4],4
same,MIC,Pseudomonas aeruginosa [22],1 µg/mL
same,Ratio,Escherichia coli [5],8
same,MIC,Pseudomonas aeruginosa [23],0.125 µg/mL
same,Ratio,Klebsiella pneumoniae [6],16
same,Ratio,Escherichia coli [7],2
same,MIC,Pseudomonas aeruginosa [24],4 µg/mL
same,MIC,Pseudomonas aeruginosa [25],0.25 µg/mL
same,MIC,Pseudomonas aeruginosa [26],0.25 µg/mL
same,Ratio,Escherichia coli [8],4
same,MIC,Pseudomonas aeruginosa [27],0.25 µg/mL
same,MIC,Escherichia coli [9],0.03 µg/mL
same,MIC,Pseudomonas aeruginosa [28],0.5 µg/mL
same,Ratio,Escherichia coli [10],4
same,MPC,Escherichia coli [11],0.125 µg/mL
same,MIC,Acinetobacter baumannii [29],2 µg/mL
same,Ratio,Escherichia coli [12],16
same,MPC,Pseudomonas aeruginosa [30],>4 µg/mL
same,MIC,Pseudomonas aeruginosa [31],0.5 µg/mL
same,MIC,Acinetobacter baumannii [32],4 µg/mL
same,MIC,Acinetobacter baumannii [33],4 µg/mL
same,MIC,Acinetobacter baumannii [34],0.5 µg/mL
same,MIC,Acinetobacter baumannii [35],4 µg/mL
same,MIC,Acinetobacter baumannii [36],2 µg/mL
same,MIC,Klebsiella pneumoniae [13],4 µg/mL
same,Ratio,Klebsiella pneumoniae [14],1
same,Ratio,Escherichia coli [15],2
same,MIC,Pseudomonas aeruginosa [37],0.25 µg/mL
same,Ratio,Klebsiella pneumoniae [16],>16
same,Ratio,Klebsiella pneumoniae [17],2
same,MIC,Acinetobacter baumannii [38],1 µg/mL
same,MIC,Acinetobacter baumannii [39],4 µg/mL
same,MIC,Acinetobacter baumannii [40],0.5 µg/mL
same,Ratio,Escherichia coli [18],2
same,Ratio,Escherichia coli [19],2
same,MIC,Pseudomonas aeruginosa [41],0.5 µg/mL
same,MIC,Acinetobacter baumannii [42],0.5 µg/mL
same,MPC,Acinetobacter baumannii [43],64 µg/mL
same,MIC,Acinetobacter baumannii [44],4 µg/mL
same,Ratio,Escherichia coli [20],2
same,MIC,Acinetobacter baumannii [45],4 µg/mL
same,MIC,Acinetobacter baumannii [46],8 µg/mL
same,MPC,Escherichia coli [21],0.06 µg/mL
C[C@@H](O)[C@H]1C(=O)N2C(C(=O)O)=C(SCCNC=N)C[C@H]12 [IMIPENEM ANHYDROUS],MPC,Klebsiella pneumoniae [2],4 µg/mL
same,MPC,Escherichia coli [11],2 µg/mL
same,MPC,Pseudomonas aeruginosa [30],>32 µg/mL
same,MPC,Acinetobacter baumannii [43],64 µg/mL
same,MPC,Escherichia coli [21],0.5 µg/mL
C[C@@H](O)[C@H]1C(=O)N2C(C(=O)O)=C(S[C@@H]3CN[C@H](C(=O)N(C)C)C3)[C@H](C)[C@H]12 [MEROPENEM],MPC,Klebsiella pneumoniae [2],0.125 µg/mL
same,MIC,Pseudomonas aeruginosa [22],2 µg/mL
same,MIC,Pseudomonas aeruginosa [23],0.25 µg/mL
same,MIC,Pseudomonas aeruginosa [24],8 µg/mL
same,MIC,Pseudomonas aeruginosa [25],1 µg/mL
same,MIC,Pseudomonas aeruginosa [26],0.5 µg/mL
same,MIC,Pseudomonas aeruginosa [27],0.25 µg/mL
same,MIC,Pseudomonas aeruginosa [28],2 µg/mL
same,MPC,Escherichia coli [11],0.125 µg/mL
same,MIC,Acinetobacter baumannii [29],4 µg/mL
same,MPC,Pseudomonas aeruginosa [30],>4 µg/mL
same,MIC,Pseudomonas aeruginosa [31],1 µg/mL
same,MIC,Acinetobacter baumannii [32],8 µg/mL
same,MIC,Acinetobacter baumannii [33],8 µg/mL
same,MIC,Acinetobacter baumannii [34],1 µg/mL
same,MIC,Acinetobacter baumannii [35],8 µg/mL
same,MIC,Acinetobacter baumannii [36],1 µg/mL
same,MIC,Pseudomonas aeruginosa [37],0.25 µg/mL
same,MIC,Acinetobacter baumannii [38],2 µg/mL
same,MIC,Acinetobacter baumannii [39],2 µg/mL
same,MIC,Acinetobacter baumannii [40],0.5 µg/mL
same,MIC,Pseudomonas aeruginosa [41],1 µg/mL
same,MIC,Acinetobacter baumannii [42],1 µg/mL
same,MIC,Acinetobacter baumannii [44],4 µg/mL
same,MIC,Acinetobacter baumannii [45],4 µg/mL
same,MIC,Acinetobacter baumannii [46],8 µg/mL
same,MPC,Escherichia coli [21],0.06 µg/mL
